Compounds with a hit are over-represented: about 2.2% of the library has one in this group of screens.
mABHD4 FP – ABHD4 (mouse) inhibition, primary FP screen; Q8VD66; AID 720543; purified mABHD4, FP-Rh probe fluorescence polarization; inhibition, % at 8.92 µM; 370,000 compounds, 0.54% hits;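 active means inhibition exceeding the mean over every tested compound plus 3 SD, cut at about 30% in these data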;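 further: 0% = plate median of compound wells and 100% = S159A mutant with DMSO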
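system = mouse ABHD4 enzyme, wild type | medium = HEPES pH 7.0, NaCl, Pluronic buffer | also added = FP-Rh probe | incubation = Enzyme–compound pre-incubation 45 min, then probe 60 min, both 25 °C | technique = fluorescence polarization, excitation 525 nm, emission 598 nm, BODIPY TMR filters | controls = S159A mutant high control, sample median low control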
SIAE inh – inhibitors of human sialic acid acetylesterase SIAE; SIAE FP-Rh probe binding, fluorescence polarization; inhibition, % at 9.66 µM; 370,000 compounds, 0.69% hits; AID 1053197;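 active means inhibition above a cutoff: mean of compounds within the control limits plus 3 SD of those, cut at about 17% in these data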;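 further: 0% = plate median of compound wells and 100% = probe without SIAE protein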
TCR CD3 inh – human TCR-CD3 binding inhibition | TAMRA-labeled TCR probe fluorescence, biochemical | inhibition, % at 9.4 µM | 360,000 compounds, 0.37% hits;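 further: recombinant mutant TCR 2C K166C tagged with TAMRA read by polarization; 0% = receptor in buffer alone and 100% = receptor with positive control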
HTRA1 inh – inhibitors of human serine peptidase HTRA1; Q92743; inhibition, % at 5.96 µM; recombinant HTRA1, FP-rhodamine activity-based probe, fluorescence polarization; 340,000 compounds, 0.5% hits; in the data active means inhibition above about 36%;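 further: 0% = enzyme with DMSO and 100% = wells lacking enzyme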
Target sequence (Q92743 whole entry, looked up): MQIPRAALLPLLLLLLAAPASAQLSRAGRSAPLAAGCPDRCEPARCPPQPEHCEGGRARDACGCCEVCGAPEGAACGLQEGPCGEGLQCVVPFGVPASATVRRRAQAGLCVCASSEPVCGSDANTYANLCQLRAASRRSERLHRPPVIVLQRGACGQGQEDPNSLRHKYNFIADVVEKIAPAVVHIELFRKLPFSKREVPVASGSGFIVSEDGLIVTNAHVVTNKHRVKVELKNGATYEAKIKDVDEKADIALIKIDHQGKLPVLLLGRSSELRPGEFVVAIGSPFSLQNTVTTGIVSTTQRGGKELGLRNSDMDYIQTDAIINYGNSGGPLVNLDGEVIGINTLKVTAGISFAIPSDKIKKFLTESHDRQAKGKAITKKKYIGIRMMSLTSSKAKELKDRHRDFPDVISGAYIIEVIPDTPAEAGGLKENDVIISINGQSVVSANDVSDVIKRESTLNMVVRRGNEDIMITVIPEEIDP
LEDGF integ inh – blocks HIV-1 LEDGF/p75-dependent DNA integration; 370,000 compounds, 0.64% hits; AID 743269; TR-FRET IN-LEDGF/p75 DNA integration, Eu/Cy5; inhibition, % at 3.7 µM;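 active means inhibition above the screen-wide mean plus 3 SD, cut at about 13% in these data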;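 further: signal is the Cy5 over europium emission ratio at 671 and 618 nm; 0% = plate median of compound wells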
TDP2 absorb – blocks human TDP2 phosphodiesterase activity | O95551 | recombinant TDP2, T5PNP hydrolysis, p-nitrophenol absorbance 415 nm | 370,000 compounds, 0.34% hits | inhibition, % at 12.8 µM | AID 720702;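 active means inhibition above the mean of all tested compounds plus 3 SD, set per campaign, cut at about 25% in these data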;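 further: 0% = DMSO with enzyme and 100% = buffer with substrate but no TDP2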
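System – recombinant human TDP2 · Quantity – TDP2 enzyme at 120 nM final · Doses – single concentration, 12.8 µM nominal, with 1% DMSO · Incubation – 2 h at 37 °C · Measured by – epi absorbance of p-nitrophenol freed from T5PNP by hydrolysis · Read-out – % inhibition relative to enzyme-containing and enzyme-free wells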
BSA probe FL – interferes with TAMRA-BSA probe, flagging TCR-CD3 hits; inhibition, % at 9.4 µM; 1,200 compounds, 10% hits; shares compounds with TCR CD3 inh; TAMRA-labeled BSA probe fluorescence counterscreen; in the data active means inhibition above about 23%;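 further: 0% = buffer low control and 100% = reference high control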
TCR-CD3 inh conf – confirmation of human TCR-CD3 interaction inhibitors; AID 652036; TAMRA-labeled TCR probe fluorescence binding assay; inhibition, % at 9.4 µM; 1,200 compounds, 48% hits; shares compounds with TCR CD3 inh
* = called active by the depositor; / = no result given. Unless noted, no stated cut-off is given here; in the data, active means inhibition above about 19%; inactive means the rest.

SMILES | mABHD4 FP | SIAE inh | TCR CD3 inh | HTRA1 inh | LEDGF integ inh | TDP2 absorb | BSA probe FL | TCR-CD3 inh conf
Cc1cccc(/C=N\NC(=O)c2ccc(Cl)cc2)c1O | 8.9 | -16.4 | 34.4* | 22.9 | 0.5 | -19.0 | -10.1 | 21.9*
COc1ccc(CCNC(=O)c2ccc(NC(=O)CC3SC(N4CCCC4)=NC3=O)cc2)cc1 (configuration not stated) | 1.4 | -4.3 | 3.6 | 5.8 | 1.2 | 3.9 | / | /
NS(=O)(=O)c1cc(C(=O)NC2CCSc3ccccc32)ccc1Cl (configuration not stated) | -36.0 | -43.1 | 40.1* | -177.8 | 60.5* | 73.3* | -0.3 | 36.2*
Cc1cc(C)c(-c2cc(NC(=O)COC(=O)c3ccc(NC(=O)CC#N)cc3)n(-c3ccccc3)n2)cc1C | -82.5 | -145.2 | 61.1* | -52.0 | -1.3 | -7.8 | 16.1 | 43.0*
Cc1ccc2nc(-c3cccc(Br)c3)c(Cc3ccccc3)n2c1 | -10.1 | -9.6 | 114.2* | / | 3.2 | -10.4 | -0.4 | -1.4
O=C(OCC(=O)N1CCOCC1)c1cccc(S(=O)(=O)Nc2ccc(F)cc2)c1 | -9.4 | 1.9 | 39.1* | 0.0 | 4.3 | -4.8 | -0.2 | -3.7
O=C(NCC(c1ccccc1)c1ccccc1)[C@H](Cc1c[nH]c2ccccc12)NC1(C(=O)NC2CCCCC2)CCCCCC1 | 4.0 | -2.6 | / | / | -1.0 | -9.1 | / | /
O=C(N/N=C/C(Br)=C\c1ccccc1)c1ccco1 | -5.0 | -1.6 | 169.8* | / | 0.8 | 5.5 | -0.1 | 4.0
Cc1cccc(/C=N/NC(=O)c2c(-c3ccccc3)noc2C)c1O | -2.9 | 5.4 | 23.7* | 17.8 | -2.2 | -9.1 | -6.9 | 18.5
C/C(=N\NC(=O)COc1ccccc1-c1ccccc1)c1ccc(O)cc1O | -10.4 | 6.9 | 19.3* | -32.7 | -1.6 | -14.8 | -12.4 | 29.1*
CCCC1CCC2(CC1)CCC2OC(=S)Nc1ccccc1Cl (configuration not stated) | -10.5 | -4.7 | / | / | 4.7 | -5.6 | / | /
COc1ccc(CC(N)c2csc(NC(=O)c3cc(C(C)(C)C)nn3Cc3ccccc3)n2)cc1 (configuration not stated) | -0.2 | -14.1 | 2.4 | / | 4.4 | -11.1 | / | /
O=C(Nc1ccc2ccccc2c1)c1cn(-c2ccccc2)nc1-c1cccs1 | -87.3 | -107.8 | 89.3* | -92.6 | 1.4 | 3.2 | 18.4 | 38.2*
CC(=O)C1=C(C)NC(=S)NC1c1ccccc1 (configuration not stated) | 3.0 | 4.3 | 1.0 | / | 1.6 | 9.4 | / | /
COc1ccc(-c2cn3cc(C(=O)NN)ccc3n2)cc1 | -0.5 | -3.8 | 21.2* | 4.6 | 6.2 | 3.0 | -0.1 | -2.0
CC1=NN(C(N)=S)C(=O)C1N=Nc1c(C)cc(C)cc1C (configuration not stated) | 4.5 | 5.6 | 5.9 | 6.0 | 1.1 | 9.4 | / | /
N#CCC(=O)Nc1ccc(C(=O)OCC(=O)NC2CCCc3ccccc32)cc1 (configuration not stated) | -41.3 | -39.4 | 19.6* | -43.7 | 7.6 | -9.6 | 6.4 | 2.3
O=C1CSC(=S)N1c1ccc(F)c(Cl)c1 | 7.5 | -13.4 | -10.3 | -15.1 | 0.7 | 1.6 | / | /
COC(=O)C1=C(C)N(CC(C)C)C(=S)NC1c1cccc(F)c1 (configuration not stated) | -12.8 | 1.2 | -4.2 | / | 0.3 | -15.5 | / | /
CC1(C(=O)NCCC(F)(F)F)Cc2c(-c3ccccc3)ccnc2O1 (configuration not stated) | -0.9 | -0.4 | 2.8 | / | 4.4 | 0.0 | / | /
CCC(C)N(C(=O)CSc1nc(C)nc2ccccc12)C1CCS(=O)(=O)C1 (configuration not stated) | 4.8 | -6.4 | 6.2 | -2.9 | -0.2 | 1.8 | / | /
COc1ccc(OC)c(N2C(=NC(=O)C3CCCCC3)SC3CS(=O)(=O)CC32)c1 (configuration not stated) | -0.4 | 1.6 | 41.4* | 7.5 | -3.4 | -7.8 | -1.4 | 4.3
CC(=O)c1ccc(OC2(C)CCN(Cc3cc4ccccc4[nH]3)C2)cc1 (configuration not stated) | 5.6 | 9.1 | 30.7* | / | -1.6 | 4.4 | 1.9 | 2.9
COc1cccc(/C=N/Nc2cc(Cl)nc(C)n2)c1O | 2.0 | 9.5 | -7.7 | 19.2 | 1.6 | 9.6 | / | /
CNc1nc(NCc2ccccc2)c2ccccc2n1 | -1.1 | -2.9 | -5.5 | 0.5 | -0.2 | 4.7 | / | /
SMILES | mABHD4 FP | SIAE inh | TCR CD3 inh | HTRA1 inh | LEDGF integ inh | TDP2 absorb | BSA probe FL | TCR-CD3 inh conf
COc1ccc(C(=O)NCC(c2ccc3c(c2)OCO3)N2CCN(c3ccc(OC)cc3)CC2)cc1 (configuration not stated) | 1.1 | 10.1 | 23.6* | -0.9 | -4.3 | -4.0 | 5.7 | 4.7
C/C(=N\NC(=S)NCC(C)(C)C)c1cc(F)cc(F)c1O | 7.8 | 2.8 | 26.7* | 34.9 | 1.0 | 4.6 | -10.9 | 1.2
COc1ccc(NC(=O)CSc2nc(C)cc(=O)[nH]2)cc1OC | -3.9 | 9.3 | / | / | 3.8 | 1.1 | / | /
O=C(N/N=C/c1ccc([N+](=O)[O-])o1)c1cc2ccccc2o1 | 29.2 | 6.8 | 8.6 | 28.4 | 11.2 | -5.5 | / | /
C[C@]12c3[nH]c4ccc(Cl)cc4c3CCN1C(=O)[C@@H](CC(=O)NCCN1CCOCC1)C[C@@H]2C(=O)N1CCCCC1 | 4.2 | -2.8 | 36.5* | 2.9 | -1.5 | -2.7 | 3.4 | 1.8
O=C(CNS(=O)(=O)c1ccc(F)cc1)N1CCN(c2ccccn2)CC1 | 0.8 | 0.9 | / | / | -4.4 | 4.4 | / | /
CN1CCN(C(=O)c2cc3c(c(-c4cccc(-c5cccnc5)c4)n2)[C@@H](CCO)N(C(=O)CC2CC2)C3)CC1 | -9.2 | 3.0 | 25.1* | / | -2.9 | 2.3 | 0.9 | 0.4
Cc1ccccc1NC(=O)C[C@H]1CC[C@H]2[C@@H](COc3ccc(NC(=O)Nc4ccccc4)cc3C(=O)N2C)O1 | 12.6 | -1.9 | / | / | 6.5 | 11.5 | / | /
Cc1ccc2[nH]c(C(=O)N/N=C/c3ccccc3O)c(C)c2c1 | 13.4 | 9.5 | 20.4* | 24.8 | 1.4 | -14.0 | -6.2 | 18.8
COc1cc(/C=N/NC(=S)NCCc2ccccc2)cc(OC)c1OC | 22.4 | 8.9 | -1.6 | -27.6 | 1.9 | 10.4 | / | /
COc1ccc(C(=O)C2(C(=O)NCc3ccccc3)CC(c3ccccc3C(F)(F)F)=NO2)cc1 (configuration not stated) | -8.6 | -3.1 | / | / | -2.0 | -7.9 | / | /
O=C(NC1CCCCN(Cc2cccc(F)c2)C1=O)c1ccc(F)cc1 (configuration not stated) | 4.2 | 0.3 | / | / | -3.7 | 3.8 | / | /
O=C(CN1CCN(c2nc(-c3ccccc3)cs2)CC1)Nc1ccc(Cl)c(Cl)c1 | -2.0 | 3.7 | / | / | -1.9 | 12.0 | / | /
Cc1ccc(S(=O)(=O)NCC(=O)OCN2C(=O)c3ccccc3C2=O)cc1 | -0.4 | 5.3 | -2.6 | / | 2.1 | 2.8 | / | /
Oc1ccc(/C=C/c2nc(-c3ccccc3O)n(-c3ccccc3)n2)cc1 | -25.6 | 2.0 | 46.4* | -10.2 | 1.9 | -19.5 | 3.3 | 3.0
